Experimental data as given in ChEMBL document CHEMBL4330143, “Maximizing ER-α Degradation Maximizes Activity in a Tamoxifen-Resistant Breast Cancer Model: Identification of GDC-0927” (ACS Med Chem Lett, 2019).
Active and inactive are the calls of the source. The rule behind the calls is not given here.

How the values were obtained:
[1] = biological target: T1, Glucocorticoid receptor (Homo sapiens) (UniProt P04150); assay: Antagonist activity at GR (unknown origin) by transcriptional reporter assay
T1 sequence (whole entry): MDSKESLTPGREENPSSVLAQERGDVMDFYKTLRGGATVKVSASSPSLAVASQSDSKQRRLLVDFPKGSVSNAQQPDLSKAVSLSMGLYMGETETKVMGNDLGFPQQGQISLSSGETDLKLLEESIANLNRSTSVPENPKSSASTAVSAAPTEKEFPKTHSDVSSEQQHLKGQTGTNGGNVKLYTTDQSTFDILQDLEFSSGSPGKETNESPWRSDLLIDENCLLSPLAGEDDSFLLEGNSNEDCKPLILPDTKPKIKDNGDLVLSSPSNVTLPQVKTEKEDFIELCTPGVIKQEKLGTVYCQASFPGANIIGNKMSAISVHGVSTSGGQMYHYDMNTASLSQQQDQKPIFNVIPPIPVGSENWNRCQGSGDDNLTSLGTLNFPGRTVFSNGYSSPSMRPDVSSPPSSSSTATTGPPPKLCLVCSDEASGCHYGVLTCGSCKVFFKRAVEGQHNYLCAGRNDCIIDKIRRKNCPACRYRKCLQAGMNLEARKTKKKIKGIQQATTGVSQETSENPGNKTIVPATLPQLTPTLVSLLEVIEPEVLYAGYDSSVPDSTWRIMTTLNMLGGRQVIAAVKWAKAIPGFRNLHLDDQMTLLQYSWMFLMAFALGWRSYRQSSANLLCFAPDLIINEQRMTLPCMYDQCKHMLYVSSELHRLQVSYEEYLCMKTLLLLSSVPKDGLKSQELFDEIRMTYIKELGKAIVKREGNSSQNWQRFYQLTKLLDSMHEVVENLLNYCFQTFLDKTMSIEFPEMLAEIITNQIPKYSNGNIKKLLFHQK

MCF7 = assay: Antitumor activity against tamoxifen-resistant human MCF7 cells xenografted in nude mouse at 100 mg/kg, po daily for 28 days; format: functional, organism-based
Summary of the method: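 Tamoxifen-resistant MCF-7 tumours grown subcutaneously in mice, with estradiol supplied from subcutaneous 0.72 mg estradiol pellets.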

[2] = biological target: Sodium-dependent dopamine transporter (Homo sapiens, UniProt Q01959); assay: Inhibition of dopamine transporter (unknown origin)
Sodium-dependent dopamine transporter, sequence (Q01959 whole entry): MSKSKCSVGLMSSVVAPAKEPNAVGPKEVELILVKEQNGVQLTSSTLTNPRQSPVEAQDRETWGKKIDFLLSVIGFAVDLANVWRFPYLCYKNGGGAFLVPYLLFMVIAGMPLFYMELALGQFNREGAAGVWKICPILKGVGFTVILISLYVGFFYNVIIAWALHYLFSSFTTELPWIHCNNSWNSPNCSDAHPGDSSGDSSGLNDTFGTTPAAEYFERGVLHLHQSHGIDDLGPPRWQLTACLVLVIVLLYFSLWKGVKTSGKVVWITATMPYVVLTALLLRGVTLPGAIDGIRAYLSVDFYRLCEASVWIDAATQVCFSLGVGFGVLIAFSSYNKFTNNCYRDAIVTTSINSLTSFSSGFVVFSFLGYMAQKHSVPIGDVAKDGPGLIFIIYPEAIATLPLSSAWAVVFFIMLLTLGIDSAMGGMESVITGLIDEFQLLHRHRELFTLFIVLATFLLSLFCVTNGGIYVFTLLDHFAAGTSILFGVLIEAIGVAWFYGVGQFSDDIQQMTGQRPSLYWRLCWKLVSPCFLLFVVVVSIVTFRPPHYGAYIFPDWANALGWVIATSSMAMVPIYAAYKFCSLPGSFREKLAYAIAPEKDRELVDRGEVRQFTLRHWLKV
Summary of the method: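 Cell-based functional follow-up assay, done after hits in a radioligand binding panel run under protein-free conditions. Value reported as IC50.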

Cytochrome P450 2C9 = Cytochrome P450 2C9 (Homo sapiens, UniProt P11712); assay: Inhibition of CYP2C9 (unknown origin); format: ADME
Cytochrome P450 2C9, sequence (P11712 whole entry): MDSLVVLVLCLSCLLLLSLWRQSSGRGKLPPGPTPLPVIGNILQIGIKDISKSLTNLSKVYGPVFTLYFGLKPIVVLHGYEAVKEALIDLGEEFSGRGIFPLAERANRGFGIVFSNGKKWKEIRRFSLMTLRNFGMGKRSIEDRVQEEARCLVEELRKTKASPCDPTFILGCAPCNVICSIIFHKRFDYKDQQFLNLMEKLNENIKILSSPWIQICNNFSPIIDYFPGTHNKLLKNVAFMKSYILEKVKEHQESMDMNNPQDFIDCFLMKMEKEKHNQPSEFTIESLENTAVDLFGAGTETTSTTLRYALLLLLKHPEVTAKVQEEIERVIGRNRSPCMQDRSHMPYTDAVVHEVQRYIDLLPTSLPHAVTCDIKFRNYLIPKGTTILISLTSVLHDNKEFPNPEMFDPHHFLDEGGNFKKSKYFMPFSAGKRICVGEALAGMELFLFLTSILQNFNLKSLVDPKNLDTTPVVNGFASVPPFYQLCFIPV

[3] = AUC (0 to 24 hrs) in nude mouse xenografted with tamoxifen-resistant human MCF7 cells at 100 mg/kg, po daily for 28 days measured on day 28 post last dose; format: ADME, organism-based; design: time < 24 hr, dose 100 mg/kg, route oral; conditions: in vivo
Summary of the method: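 Tamoxifen-resistant MCF-7 xenograft mice carrying subcutaneous 0.72 mg estradiol pellets. Plasma pharmacokinetics sampled on day 28 of the study, at take-down.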

[4] = Genotoxicity in Salmonella typhimurium TA98 by Ames test; format: toxicity; conditions: salmonella enterica subsp. enterica serovar […]
[5] = biological target: T2, Progesterone receptor (Homo sapiens) (UniProt P06401); assay: Agonist activity at PR-B (unknown origin) by transcriptional reporter assay
T2 sequence (whole entry): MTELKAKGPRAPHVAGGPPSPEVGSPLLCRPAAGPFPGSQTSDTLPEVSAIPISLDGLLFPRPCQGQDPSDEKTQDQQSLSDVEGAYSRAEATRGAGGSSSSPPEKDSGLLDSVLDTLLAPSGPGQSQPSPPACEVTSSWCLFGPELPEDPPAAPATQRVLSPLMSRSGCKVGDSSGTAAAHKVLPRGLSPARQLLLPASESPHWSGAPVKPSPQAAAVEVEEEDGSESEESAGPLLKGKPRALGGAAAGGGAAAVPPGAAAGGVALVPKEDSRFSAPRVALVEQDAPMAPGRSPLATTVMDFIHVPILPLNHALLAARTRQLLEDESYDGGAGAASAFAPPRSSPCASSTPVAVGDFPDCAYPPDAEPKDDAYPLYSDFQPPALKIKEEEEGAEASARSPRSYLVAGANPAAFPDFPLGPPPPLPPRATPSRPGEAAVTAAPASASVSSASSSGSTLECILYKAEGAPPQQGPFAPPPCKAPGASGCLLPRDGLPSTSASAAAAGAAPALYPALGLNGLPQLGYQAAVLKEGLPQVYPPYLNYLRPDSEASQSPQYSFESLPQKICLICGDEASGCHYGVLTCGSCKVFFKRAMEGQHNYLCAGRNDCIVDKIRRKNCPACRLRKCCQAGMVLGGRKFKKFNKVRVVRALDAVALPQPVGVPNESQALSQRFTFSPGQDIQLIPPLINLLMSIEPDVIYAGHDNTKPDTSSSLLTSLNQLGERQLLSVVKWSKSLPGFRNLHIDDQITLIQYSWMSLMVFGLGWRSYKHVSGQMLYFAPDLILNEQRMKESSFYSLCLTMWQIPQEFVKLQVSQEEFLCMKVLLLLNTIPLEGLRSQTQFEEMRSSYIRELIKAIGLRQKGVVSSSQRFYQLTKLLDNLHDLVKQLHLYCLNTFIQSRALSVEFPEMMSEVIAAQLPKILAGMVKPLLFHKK

Question: For `CC1=C(c2cccc(O)c2)[C@H](c2ccc(OCCN3CC(CF)C3)cc2)Oc2ccc(O)cc21`, which inhibition [1] is on record?
Answer: The inhibition was “inactive”.

Question: And the Activity (MCF7)?
Answer: Its Activity is “Active”.

Question: What about the IC50 [2] of the same molecule?
Answer: The IC50 was 0.39 µM.

Question: What about the IC50 (Cytochrome P450 2C9) of the same molecule?
Answer: The IC50 was 3.2 µM.

Question: And the AUC at 24 h [3]?
Answer: Its AUC at 24 h is 6900 ng·h/mL.

Question: And the Activity [4]?
Answer: Its Activity is “Non-Toxic”.

Question: What about the Activity [5] of the same molecule?
Answer: Its Activity is “inactive”.
